HSF-1 act: increases HSF-1 driven luciferase reporter signal; NIH3T3-HGL HSF-1 luciferase reporter, MG132, 8 h; 100% = twice DMSO control signal; AID 504408; actives 1.7% (n = 300,000); activation, % at 9 µM;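 active means mean replicate activation of at least 50% with a set share of replicates each reaching 50%; inconclusive means only one of those two conditions met; inactive means mean below 50% and too few replicates reaching it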
MITF TRPM1 HTS: increases MITF-driven TRPM1 promoter luciferase signal. AID 588334. SK-MEL-5 TRPM1-promoter luciferase, 24 h; % of positive control, neutral wells = 0. actives 0.75% (n = 300,000). activation, % at 12.5 µM;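 active means mean activation of at least 80% with every replicate also reaching 80%; inconclusive means mean reaches 80% but some replicate falls short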
SR-BI DiI-HDL act: enhances SR-BI lipid uptake from DiI-HDL. AID 504775. actives 0.096% (n = 320,000). activation, % at 12.5 µM. CHO ldlA[mSR-BI] cells, DiI-HDL uptake fluorescence, 3 h; 100 = double the neutral-control signal;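 active means mean replicate activation of at least 60% and every replicate at or above 60%; inconclusive means mean or all-replicate condition met, but not both; inactive means mean below 60% and not all replicates reaching 60%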
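Test system: SR-BI-overexpressing, LDLR-lacking CHO cells. Measured by: DiI fluorescence, bottom read. Medium: Ham's F12 with 0.5% BSA, HEPES 25 mM, pH 7.4. Timing: 3 h uptake period with compound, 37 °C.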
Wnt act: Wnt/beta-catenin pathway activation. activation, % at 9.35 µM. actives 1.2% (n = 300,000). Wnt/beta-catenin reporter cell assay, activator, plate reader; in the data active means activation above about 30%, passing the limit was not always enough; inconclusive means no clear call, values can overlap the other calls
SR-BI HDL uptake: inhibitors of mouse SR-BI mediated HDL lipid uptake; ldlA[mSR-BI] CHO cells, DiI-HDL uptake fluorescence, 3 h; actives 0.96% (n = 320,000); inhibition, % at 12.5 µM;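 active means mean replicate inhibition of at least 70% and a set share of replicates each scoring 70 or more; inconclusive means meets just one of the two criteria; inactive means fails both criteria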
Target sequence (Q61009 whole entry, looked up): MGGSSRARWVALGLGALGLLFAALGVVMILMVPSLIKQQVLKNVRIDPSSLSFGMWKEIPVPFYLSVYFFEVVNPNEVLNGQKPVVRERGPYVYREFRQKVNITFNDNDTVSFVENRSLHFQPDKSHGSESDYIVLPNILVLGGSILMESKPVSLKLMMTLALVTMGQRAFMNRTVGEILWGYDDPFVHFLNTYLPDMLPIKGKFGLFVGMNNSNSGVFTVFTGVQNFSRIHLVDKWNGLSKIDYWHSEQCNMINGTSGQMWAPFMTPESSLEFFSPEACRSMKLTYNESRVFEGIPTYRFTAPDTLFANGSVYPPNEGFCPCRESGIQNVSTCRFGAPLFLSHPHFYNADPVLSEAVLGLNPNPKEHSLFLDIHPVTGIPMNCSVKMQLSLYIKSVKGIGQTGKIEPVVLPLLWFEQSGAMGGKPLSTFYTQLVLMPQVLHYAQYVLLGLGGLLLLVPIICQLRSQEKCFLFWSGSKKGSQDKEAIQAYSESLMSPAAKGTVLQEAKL
Large screens that a line does not name were inactive. Only some compounds are listed: those with a hit (about 3.6% of all), similar ones and a draw of the others.

Cc1ccc(-c2nc(NC(=O)c3nn(C)cc3[N+](=O)[O-])sc2C)cc1	none
COc1ccc2c3c(n(C(=O)OC(C)(C)C)c2c1)C1CC=C(COC(C)=O)CN1CC3 (configuration not stated)	none (no result: HSF-1 act, MITF TRPM1 HTS, SR-BI DiI-HDL act, SR-BI HDL uptake)
COc1ccc([N+](=O)[O-])cc1NC(=O)Nc1cccc(Cl)c1	SR-BI HDL uptake 83
O=C(CC1Sc2ccccc2NC1=O)c1ccc(Br)cc1 (configuration not stated)	HSF-1 act 70, MITF TRPM1 HTS inconclusive
CCN(CC)C(=O)C1=C(C)N(CCC2=CCCCC2)C(=O)C(CC(=O)NC(c2ccccc2)c2ccccc2)C1 (configuration not stated)	none (no result: HSF-1 act, MITF TRPM1 HTS, SR-BI DiI-HDL act, SR-BI HDL uptake)
Nc1c(-c2ccc(F)c(F)c2)nc2ncccn12	none (no result: HSF-1 act, MITF TRPM1 HTS, SR-BI DiI-HDL act, SR-BI HDL uptake)
O=C(NCc1ccccc1)c1ccc2c(c1)OCCO2	none
COc1ccc(/C=N/Nc2cc(C)nc3ccc(Br)cc23)cc1	HSF-1 act 59
O=C(NCCc1ccc(Cl)cc1)c1ccc(Br)s1	HSF-1 act 67, MITF TRPM1 HTS inconclusive
Cc1ccnc(NC(=O)c2ccc(Br)s2)c1	Wnt act 34.9
COc1ccc(C2C(=O)c3ccccc3C2=Nc2ccc(Br)cc2)cc1 (configuration not stated)	SR-BI HDL uptake 94
CCN(CC)c1ccc(/C=N\NC(N)=O)cc1	none
CC(C)c1ccc(NC(=O)c2cccnc2)cc1	MITF TRPM1 HTS 91 (no result: Wnt act)
COC(=O)C1=C(C)N(C)C(=NCc2cccc(C(F)(F)F)c2)NC1c1ccc(C(F)(F)F)cc1 (configuration not stated)	none (no result: HSF-1 act, MITF TRPM1 HTS, SR-BI DiI-HDL act, SR-BI HDL uptake)
Cc1cccc(N=Nc2c(C)c(C#N)c(O)[nH]c2=O)c1	HSF-1 act 54.4
O=C(Nc1nnc(SCc2ccccc2)s1)c1cc2c(s1)CCCC2	none (no result: SR-BI DiI-HDL act, Wnt act)
O=C(NCC1CCCO1)c1cc(-c2ccc(F)cc2)no1 (configuration not stated)	Wnt act 38.8
Cc1cc(C)c(C(=O)COC(=O)c2cc([N+](=O)[O-])ccc2N2CCOCC2)cc1C	SR-BI HDL uptake 78.9
C=CCn1cnc2c(nnn2-c2ccc(C)c(C)c2)c1=O	MITF TRPM1 HTS 110.4
O=C(NN/C(=N/S(=O)(=O)c1ccc(Cl)cc1)c1ccccc1)c1ccc(O)cc1	HSF-1 act 60 (no result: Wnt act)
Cc1ccc(-c2cc(C(=O)N/N=C/c3ccc([N+](=O)[O-])o3)c3ccccc3n2)o1	none (no result: HSF-1 act)
Cc1cc(/C=C2\SC(=S)NC2=O)c(C)n1-c1cccc(O)c1	Wnt act 35.8 (no result: SR-BI DiI-HDL act, SR-BI HDL uptake)
CC(=O)c1sc(NCc2ccccc2)nc1C	none (no result: SR-BI DiI-HDL act, SR-BI HDL uptake)
COc1cc(C(=O)NCC2CCCO2)ccc1OCc1ccc(Cl)cc1Cl (configuration not stated)	HSF-1 act 71.7, SR-BI HDL uptake 78.8
CC(C)NC(=O)Cc1ccc(Br)cc1	none
COc1cc(/C=C(\C#N)c2nc3ccccc3[nH]2)ccc1OC(=O)c1ccco1	none
CNC(=S)N/N=C/c1ccc(C(C)C)cc1	none (no result: Wnt act)
O=C1N2CCCCC1(Sc1ccccc1)CCC2 (configuration not stated)	none (no result: HSF-1 act, MITF TRPM1 HTS, SR-BI DiI-HDL act, SR-BI HDL uptake)
Cc1ccc(C(=O)c2cc([N+](=O)[O-])ccc2N2CCCCC2)c(C)c1	SR-BI HDL uptake 74.9
O=C(NCCN1C(=O)C2C3C=CC(C3)C2C1=O)Nc1ccc(Br)cc1 (configuration not stated)	Wnt act 37.1
COc1ccc(Cc2c(C3CCCCC3)nc3c(Cl)cc(C(F)(F)F)cn23)c(C)c1	none (no result: HSF-1 act, MITF TRPM1 HTS, SR-BI DiI-HDL act, SR-BI HDL uptake)
COc1ccc(NC(=O)CN(C)C(=O)CNC(=O)c2sc3ccccc3c2Cl)cc1	MITF TRPM1 HTS 93 (no result: HSF-1 act)
CC(=O)c1sc(NC(=O)c2ccc(Cl)cc2)nc1C	MITF TRPM1 HTS 89 (no result: SR-BI DiI-HDL act, SR-BI HDL uptake)
CCC(=O)Nc1ccccc1C(=O)OCC(=O)c1ccc2ccccc2c1	Wnt act 50
COc1cc(/C=N/NC(=O)c2cccc([N+](=O)[O-])c2)ccc1O	none
Cc1c(Cl)cccc1NC(=O)Nc1ccccc1C(N)=O	none
COc1ccccc1NS(=O)(=O)c1ccc(NC(C)=O)cc1	none (no result: Wnt act)
CCOc1ccc(NC(=O)c2cc3ccccc3cc2O)cc1	none
COc1ccc(/C=C(\C#N)C(=O)Nc2cccc(C)n2)cc1	HSF-1 act 71 (no result: SR-BI DiI-HDL act, SR-BI HDL uptake)
Cc1ccc2[nH]c3c(NCCN4CCOCC4)ncnc3c2c1	none (no result: Wnt act)
CCC(=O)Nc1nnc(CCc2ccccc2)s1	none (no result: Wnt act)
O=C(C(=O)N1CCN(C(=O)c2ccccc2C(F)(F)F)CC1)c1cccc(C(F)(F)F)c1	none (no result: HSF-1 act, MITF TRPM1 HTS, SR-BI DiI-HDL act, SR-BI HDL uptake)
O=C1NC(Cc2ccccc2)c2nc3ccccc3c(=O)n2-c2cc(Cl)ccc21 (configuration not stated)	none (no result: HSF-1 act, MITF TRPM1 HTS, SR-BI DiI-HDL act, SR-BI HDL uptake)
CN(C)c1ccc(C(C[N+](=O)[O-])c2c(N)n(C)c(=O)n(C)c2=O)c(F)c1C#N (configuration not stated)	HSF-1 act 66
COc1ccccc1NCc1cc(=O)oc2c(C)c(O)ccc12	SR-BI HDL uptake 73.4

From PubChem BioAssay
